Assays:
[1] = test system: RPMI-8226; assay: Cytotoxicity against human RPMI8226 cells after 72 hrs by MTT assay; type: functional, cell-based; details: RPMI-8226, 72 h
[2] = test system: MCF7; assay: Cytotoxicity against human MCF7 cells after 72 hrs by MTT assay; type: functional, cell-based; details: MCF7, 72 h
[3] = Cytotoxicity against mouse LMTK cells after 72 hrs by MTT assay; type: cell-based; details: L-M(TK-)
[4] = Cytotoxicity against mouse PMF after 72 hrs by MTT assay
[5] = test system: Salmonella typhimurium; assay: Suppression in mutagenesity in Salmonella Typhimurium TA102 assessed as 100 to 50% suppression of revertant formation by Ames assay; details: Salmonella enterica
[6] = test system: Salmonella typhimurium; assay: Suppression in H2O2-iduced mutagenesity in Salmonella Typhimurium TA102 assessed as 100 to 50 % suppression of revertant formation by Ames assay; details: Salmonella enterica
[7] = test system: Salmonella typhimurium; assay: Suppression in H2O2-iduced mutagenesity in Salmonella Typhimurium TA102 assessed as 150 to 100 % suppression of revertant formation by Ames assay; details: Salmonella enterica
[8] = Growth inhibition of mouse PMF at 25 ug/ml after 72 hrs by MTT assay; details: mouse PMF cells, read-out: GI
Outline: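 PMF cells (about 2000 per well) seeded and held 24 h at 37 °C in IMDM or RPMI 1640 under 5% CO2, then exposed to compound.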

[9] = test system: Salmonella typhimurium; assay: Suppression in mutagenesity in Salmonella Typhimurium TA102 assessed as 100 to 50% suppression of revertant formation at 50 ug/ml by Ames assay
[10] = Growth inhibition of mouse LMTK cells at 173 uM after 72 hrs by MTT assay; type: cell-based

Row | SMILES | IC50 [1] | IC50 [2] | IC50 [3] | IC50 [4] | IC50 [5] | IC50 [6] | IC50 [7] | inhibition at 72 h, 25 ug/ml [8] | Activity [9] | growth inhibition (GI) [10]
1 | O=C1C(F)=C(Nc2ccccc2)C(=O)c2c(F)c(F)c(F)c(F)c21 | 2.4 µM | 2.4 µM | 11.8 µM | 7.4 µM | 0.59 µM | 0.15 µM | 0.089 µM |  |  | 
2 | CCN(CC)C1=C(F)C(=O)c2c(F)c(F)c(F)c(F)c2C1=O | 6.9 µM | 4.1 µM | 62.7 µM | 28.2 µM | 18.5 µM | 2.7 µM | 0.86 µM |  |  | 
3 | CC1=C(Nc2ccccc2)C(=O)c2c(F)c(F)c(F)c(F)c2C1=O | 22.4 µM | 13.4 µM | 104 µM |  | > 149 µM | 21.8 µM | 0.75 µM | 45% | 24% | 
4 | CC(C)(C)NC1=C(F)C(=O)c2c(F)c(F)c(F)c(F)c2C1=O | 3.5 µM | 2.5 µM | 6.3 µM | 3.1 µM | 12.2 µM | 6.9 µM | 1.4 µM |  |  | 
5 | CCNC1=C(F)C(=O)c2c(F)c(F)c(F)c(F)c2C1=O | 2.4 µM | 8.6 µM | 11 µM | 30.9 µM | 0.69 µM | 1 µM | 0.094 µM |  |  | 
6 | CC1=C(SCCO)C(=O)c2c(F)c(F)c(F)c(F)c2C1=O | 14.8 µM | 173 µM |  |  | 0.81 µM | 0.44 µM |  |  |  | Not Active
